Measured values taken from ChEMBL document CHEMBL1671657, “MurF inhibitors with antibacterial activity: effect on muropeptide levels” (Antimicrob Agents Chemother, 2009).
In brackets after ≈: the same amount, converted by molar mass. Activity calls are given as the source filed them. No cut-off for these calls is given here.

How the values were obtained:
[1] = Inhibition of Escherichia coli MurF
Escherichia coli [2] = assay: Antimicrobial activity against LPS-deffective Escherichia coli OC2530 by broth microdilution method; format: functional
Outline: (§1)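 MICs by CLSI broth microdilution. Where polymyxin B nonapeptide was included, it was present at 2 μg/ml alongside the test compound.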

Escherichia coli [3] = assay: Antimicrobial activity against Escherichia coli OC2605 by broth microdilution method; format: functional
Outline: (§2)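 CLSI broth microdilution MIC; strains from the sponsor's in-house collection.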

Escherichia coli [4] = assay: Antimicrobial activity against Escherichia coli OC9040 by broth microdilution method; format: functional; outline: as §1
Escherichia coli [5] = assay: Antimicrobial activity against Escherichia coli ATCC 25922 by broth microdilution method; format: functional; outline: as §1
Enterococcus faecalis = assay: Antimicrobial activity against Enterococcus faecalis ATCC 29212 by broth microdilution method; format: functional; outline: as §1
Enterococcus faecium = assay: Antimicrobial activity against Enterococcus faecium OC3312 by broth microdilution method; format: functional; outline: as §1
Staphylococcus aureus [6] = assay: Antimicrobial activity against Staphylococcus aureus ATCC 29213 by broth microdilution method; format: functional; outline: as §1
Staphylococcus aureus [7] = assay: Antimicrobial activity against methicillin-resistant Staphylococcus aureus OC3726 by broth microdilution method; format: functional; outline: as §2
Staphylococcus aureus [8] = assay: Antimicrobial activity against methicillin-resistant Staphylococcus aureus OC2878 by broth microdilution method; format: functional; outline: as §2
Staphylococcus aureus [9] = assay: Antimicrobial activity against Staphylococcus aureus OC4172 by broth microdilution method; format: functional; outline: as §1
Staphylococcus aureus [10] = assay: Antimicrobial activity against Staphylococcus aureus ATCC 29213 assessed as growth inhibition; format: functional, organism-based
Staphylococcus aureus [11] = assay: Antimicrobial activity against Staphylococcus aureus ATCC 29213 assessed as cell lysis; format: functional, organism-based
Staphylococcus aureus [12] = assay: Bacteriostatic activity against Staphylococcus aureus ATCC 29213 at 2 times MIC; format: functional, organism-based
Staphylococcus aureus [13] = assay: Inhibition of Staphylococcus aureus ATCC 29213 MurF assessed as UDP-MurNAc-tripeptide substrate level at MIC by HPLC (reference value: 1 mAU)
Outline: (§3)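 After 30 min, muropeptides were extracted and quantified by HPLC peak area, normalized to the control. The HPLC detection limit was 12 mAU. Results are representative of two independent experiments.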

Staphylococcus aureus [14] = assay: Inhibition of Staphylococcus aureus ATCC 29213 MurF assessed as UDP-MurNAc-tripeptide substrate level at 2 times MIC by HPLC (reference value: 1 mAU); outline: as §3
Staphylococcus aureus [15] = assay: Inhibition of Staphylococcus aureus ATCC 29213 MurF assessed as UDP-MurNAc-tripeptide substrate level at 4 times MIC by HPLC (reference value: 1 mAU); outline: as §3
Staphylococcus aureus [16] = assay: Inhibition of Staphylococcus aureus ATCC 29213 MurF assessed as UDP-MurNAc-pentapeptide product level at MIC by HPLC ([…])
Staphylococcus aureus [17] = assay: Inhibition of Staphylococcus aureus ATCC 29213 MurF assessed as UDP-MurNAc-pentapeptide product level at 2 times MIC by HPLC (reference value: 1 mAU); outline: as §3
Staphylococcus aureus [18] = assay: Inhibition of Staphylococcus aureus ATCC 29213 MurF assessed as UDP-MurNAc-pentapeptide product level at 4 times MIC by HPLC (reference value: 1 mAU); outline: as §3

For `COc1ccc2nc(OC)c([C@@H](c3ccccc3)[C@](O)(CCc3ccccc3)CCN(C)C)cc2c1`, the IC50 [1] was 29 µM, the MIC (Escherichia coli [2]) was 8 mg/L (≈ 16.5 µM) and the MIC (Escherichia coli [3]) was greater than 32 mg/L. The MIC (Escherichia coli [4]) was greater than 32 mg/L, the MIC (Escherichia coli [5]) was greater than 32 mg/L and the MIC (Enterococcus faecalis) was 8 mg/L (≈ 16.5 µM). For the same compound, the MIC (Enterococcus faecium) was 8 mg/L (≈ 16.5 µM), the MIC (Staphylococcus aureus [6]) was 8 mg/L (≈ 16.5 µM) and the MIC (Staphylococcus aureus [7]) was 8 mg/L (≈ 16.5 µM). For the same compound, the MIC (Staphylococcus aureus [8]) was 8 mg/L (≈ 16.5 µM), the MIC (Staphylococcus aureus [9]) was 8 mg/L (≈ 16.5 µM) and the inhibition (Staphylococcus aureus [10]) was “Dose-dependent effect”. For the same compound, the Activity (Staphylococcus aureus [11]) was “inactive”, the Activity (Staphylococcus aureus [12]) was “Active” and the Activity (fold of control) (Staphylococcus aureus [13]) was greater than 10. It also gave an Activity (fold of control) (Staphylococcus aureus [14]) greater than 38, an Activity (fold of control) (Staphylococcus aureus [15]) greater than 67 and an Activity (fold of control) (Staphylococcus aureus [16]) of 0.6. For the same compound, the Activity (fold of control) (Staphylococcus aureus [17]) was 0.34 and the Activity (fold of control) (Staphylococcus aureus [18]) was 0.21.
